Active and inactive are the calls of the source. The calls are words filed in the database; no cut-off is given here.
How the values were obtained:
M14 = assay: Growth inhibition of human M14 cells assessed as cell growth at 10 uM incubated for 48 hrs by sulforhodamine B assay relative to control; format: functional; conditions: M14, 48 h, read-out: Activity
Outline: (§1)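 Run in the standard NCI 60-cell-line screen. Cells were exposed to drug for two days, and the read-out was sulforhodamine B staining. Compound was tested at a single final concentration of 10 µM in every line, and results are reported as growth percent.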

[1] = Growth inhibition of human UACC62 cells incubated for 48 hrs by sulforhodamine B assay; format: functional; conditions: UACC-62, 48 h; for TGI: read-out: pTGI (converted)
Outline: (§2)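 Tested in the standard NCI 60-cell-line protocol with two-day drug exposure and a sulforhodamine B endpoint. Compounds were first screened at a single final concentration of 10 µM, reported as growth percent. They were then run as five 10-fold dilutions starting from a high concentration of 100 µM to give dose-response curves.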

SN12C = assay: Growth inhibition of human SN12C cells incubated for 48 hrs by sulforhodamine B assay; format: functional; conditions: for CC50: read-out: pLC50 (the source's name) (converted); for TGI: read-out: pTGI (converted); outline: as §2
[2] = AUClast in mouse at 20 mg/kg, po administered through gavage up to 8 hrs by LC-MS/MS analysis; format: ADME, organism-based; design: time < 8 hr, dose 20 mg/kg, route oral; conditions: in vivo
Outline: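 Mice received 20 mg/kg by oral gavage as a 20 mg/mL solution in Labrasol. Two mice were sacrificed at each of 5 min, 15 min, 1 h, 4 h and 8 h, ten mice in total. Plasma was precipitated with acetonitrile containing lorazepam internal standard and analysed by C18 UPLC-MS/MS, calibrated over 5-500 ng/mL. AUClast was calculated from these time points.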

[3] = target: Protein kinase C (PKC) (Homo sapiens) (UniProt O94806+P41743+P17252+P05129+Q05655+P05771+Q05513+Q02156+P24723+Q15139+Q04759); assay: Activation of PKC in human 786-0 cells at 1 uM; format: cell-based
EKVX [4] = assay: Growth inhibition of human EKVX cells assessed as cell growth at 10 uM incubated for 48 hrs by sulforhodamine B assay relative to control; format: functional; conditions: read-out: Activity; outline: as §1
EKVX [5] = assay: Growth inhibition of human EKVX cells incubated for 48 hrs by sulforhodamine B assay; format: functional
Outline: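 Run in the NCI 60-cell-line protocol, with 2-day drug exposure and sulforhodamine B read-out. Dose-response testing used five 10-fold dilutions starting from a high concentration of 100 µM.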

[6] = Toxicity in po dosed mouse administered through gavage; format: organism-based; conditions: in vivo
[7] = Plasma concentration in mouse at 100 mg/kg, po administered through gavage after 30 mins by LC-MS/MS analysis; format: ADME, organism-based
Outline: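 Oral gavage to mice in Labrasol vehicle (compound dissolved directly at 20 mg/mL); dose groups 5, 10, 50 and 100 mg/kg. Plasma sampled 30 min after dosing. Analysis by HPLC-MS/MS: acetonitrile protein precipitation with lorazepam internal standard, C18 UPLC column, calibration range 5-500 ng/mL.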

[8] = Plasma concentration in mouse at 20 mg/kg, po administered through gavage after 0.083 hrs by LC-MS/MS analysis; format: ADME, organism-based
Outline: (§3)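 Ten mice given 20 mg/kg by oral gavage in Labrasol (20 mg/mL solution). Two mice sacrificed at each of 5 min, 15 min, 1 h, 4 h and 8 h. Plasma measured by LC-MS/MS after acetonitrile precipitation with lorazepam internal standard on a C18 UPLC column (calibration 5-500 ng/mL). Mean of two animals per time point.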

[9] = Plasma concentration in mouse at 20 mg/kg, po administered through gavage after 0.25 hrs by LC-MS/MS analysis; format: ADME, organism-based; outline: as §3
[10] = Plasma concentration in mouse at 20 mg/kg, po administered through gavage after 1 hr by LC-MS/MS analysis; format: ADME, organism-based; outline: as §3
[11] = Plasma concentration in mouse at 20 mg/kg, po administered through gavage after 4 hrs by LC-MS/MS analysis; format: ADME, organism-based; outline: as §3
[12] = Plasma concentration in mouse at 20 mg/kg, po administered through gavage after 8 hrs by LC-MS/MS analysis; format: ADME, organism-based; outline: as §3

Structure (SMILES)	growth at 10 µM (M14) [%]	GI50 [1] [µM]	LC50 (lethal concentration, 50% net cell kill) [1] [µM]	TGI [1] [µM]	GI50 (SN12C) [µM]	CC50 (SN12C) [µM]	TGI (SN12C) [µM]	AUC(0-t) at 8 h [2] [ng·h/mL]	Activity [3]	growth at 10 µM (EKVX [4]) [%]	GI50 (EKVX [5]) [µM]	CC50 (EKVX [5]; read-out: pLC50 (the source's name) (converted)) [µM]	TGI (EKVX [5]; read-out: pTGI) [µM]	MTD [6] [mg/kg]	concentration at 0.5 h [7] [ng/mL]	concentration at 0.083 h [8] [ng/mL]	concentration at 0.25 h [9] [ng/mL]	concentration at 1 h [10] [ng/mL]	concentration at 4 h [11] [ng/mL]	concentration at 8 h [12] [ng/mL]
CC(C)[C@@]12C[C@@H](NC(=O)CF)[C@@](C)(O1)[C@@H]1CC[C@@H](C)[C@H]1[C@@H]2OC(=O)/C=C/c1ccccc1	96.7	–	–	–	–	–	–	–	–	–	–	–	–	–	–	–	–	–	–	–
CC(C)[C@@]12C[C@@H](NC(=O)CO)[C@@](C)(O1)[C@@H]1CC[C@@H](C)[C@H]1[C@@H]2OC(=O)/C=C/C1CCCCC1	104	> 44.7	> 44.7	> 44.7	> 44.7	> 44.7	> 44.7	–	–	–	–	–	–	–	–	–	–	–	–	–
CC(C)[C@@]12C[C@@H](NC(=O)CO)[C@@](C)(O1)[C@@H]1CC[C@@H](C)[C@H]1[C@@H]2OC(=O)c1ccc2ccccc2c1	95.2	13.5	55	26.9	11	55	24.5	–	–	–	–	–	–	–	–	–	–	–	–	–
CC(C)[C@@]12C[C@@H](NC(=O)CO)[C@@](C)(O1)[C@@H]1CC[C@@H](C)[C@H]1[C@@H]2OC(=O)/C=C/c1ccccc1	103	15.1	> 50.1	> 50.1	10.7	> 50.1	> 50.1	524	inactive	69	11.2	> 50.1	> 50.1	50	≤ 700	10	40.7	73.2	59	67.8
C/C(=C\C(=O)O[C@H]1[C@@H]2[C@H](C)CC[C@H]2[C@]2(C)O[C@@]1(C(C)C)C[C@H]2NC(=O)CO)c1ccccc1	100	35.5	> 100	> 100	11.5	> 100	66.1	–	–	–	–	–	–	–	–	–	–	–	–	–
